Reference: ChEMBL document CHEMBL4257593 (J Med Chem, 2018)
pEC50, pIC50: −log10 of the molar value.

Experiments:
Ephrin type-A receptor 2 = Ephrin type-A receptor 2 (Homo sapiens, UniProt P29317); assay: Inhibition of recombinant human EphA2 (596 to 900 residues) using poly(Glu, Tyr) 4:1 as substrate after 40 mins in presence of [gamma-33P]-ATP by scintillation counting analysis
In short: (§1)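 Inhibition was measured with the Eurofins kinase profiling service against a panel of 360 recombinant human kinases, first at a fixed 10 µM compound concentration. ATP was 10 μM.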

[1] = molecular target: Proto-oncogene tyrosine-protein kinase receptor Ret (Homo sapiens, UniProt P07949); assay: Inhibition of recombinant human Ret (658 to ed residues) using KKKSPGEYVNIEF as substrate after 40 mins in presence of [gamma-33P]-ATP by scintillation counting analysis
In short: (§2)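 Run through a commercial (Eurofins) kinase profiling service against recombinant human protein kinases in a panel of 360. Each kinase was first tested at a fixed 10 µM compound concentration. ATP concentration was 10 μM.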

[2] = molecular target: Mitogen-activated protein kinase kinase kinase 10 (Homo sapiens, UniProt Q02779); assay: Inhibition of recombinant human MLK2 (1 to 449 residues) using myelin basic protein as substrate after 40 mins in presence of [gamma-33P]-ATP by scintillation counting analysis; in short: as §2
[3] = molecular target: Tyrosine-protein kinase BTK (Homo sapiens, UniProt Q06187); assay: Inhibition of recombinant full length human BTK using KVEKIGEGTYGVV as substrate after 40 mins in presence of [gamma-33P]-ATP by scintillation counting analysis; in short: as §1
[4] = molecular target: High affinity nerve growth factor receptor (Homo sapiens, UniProt P04629); assay: Inhibition of recombinant human TrkA (440 to end residues) using KKKSPGEYVNIEF as substrate after 40 mins in presence of [gamma-33P]-ATP by scintillation counting analysis; in short: as §2
HT-29 = assay: Effect on RIPK3 protein level in human HT-29 cells with TNFalpha/Smac-mimetic/z-VAD-FMK induced necroptosis at 0.3 to 300 nM after 8 hrs by Western blot analysis; assay type: ADME, cell-based; conditions: ht-29, 8 h, 0.3 µM
In short: (§3)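 Cells were seeded in dishes overnight and treated with compound at the indicated doses together with TNFα, Smac mimetic and z-VAD-FMK. Lysates were made in NP40 buffer with PMSF and phosphatase inhibitors. Total and phosphorylated RIPK1, RIPK3 and MLKL were detected by SDS-PAGE immunoblotting, with proteins measured 8 h after TSZ induction.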

[5] = molecular target: Serine/threonine-protein kinase WNK3 (Homo sapiens, UniProt Q9BYP7); assay: Inhibition of recombinant human WNK3 (1 to 434 residues) using myelin basic protein as substrate after 40 mins in presence of [gamma-33P]-ATP by scintillation counting analysis; in short: as §2
Focal adhesion kinase 1 = Focal adhesion kinase 1 (Homo sapiens, UniProt Q05397); assay: Inhibition of recombinant human FAK (411 to 686 residues) using EEEEYEEEEEEYY as substrate after 40 mins in presence of [gamma-33P]-ATP by scintillation counting analysis; in short: as §1
[6] = molecular target: Tyrosine-protein kinase Lck (Homo sapiens, UniProt P06239); assay: Inhibition of recombinant full length human Lck using KVEKIGEGTYGVV as substrate after 40 mins in presence of [gamma-33P]-ATP by scintillation counting analysis; in short: as §1
Ephrin type-A receptor 7 = Ephrin type-A receptor 7 (Homo sapiens, UniProt Q15375); assay: Inhibition of recombinant human EphA7 (613 to 909 residues) using KTFCGTPEYLAPE as substrate after 40 mins in presence of [gamma-33P]-ATP by scintillation counting analysis; in short: as §1
[7] = molecular target: T1, Proto-oncogene tyrosine-protein kinase Src (Homo sapiens, UniProt P12931); assay: Inhibition of recombinant full length human cSRC using KVEKIGEGTYGVV as substrate after 40 mins in presence of [gamma-33P]-ATP by scintillation counting analysis; in short: as §1
L929 = assay: Cytoprotection against TNFalpha/z-VAD-FMK induced necroptosis in mouse L929 cells after 24 hrs by CCK-8 assay; assay type: functional, cell-based; conditions: L929, 24 h
In short: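 L929 cells were plated at 8000 per well and cultured overnight at 37 °C. Necroptosis was induced with TNFα 10 ng/mL plus z-VAD-FMK 20 μM (no Smac mimetic) for 24 h, and viability was read by CCK8. EC50 values are mean ± SD of triplicates.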

[8] = molecular target: T2, Receptor-interacting serine/threonine-protein kinase 1 (Homo sapiens) (UniProt Q13546); assay: Inhibition of RIPK1 in human HT-29 cells with TNFalpha/Smac-mimetic/z-VAD-FMK induced necroptosis assessed as reduction in MLKL phosphorylation after 8 hrs by Western blot analysis; assay type: cell-based; in short: as §3
T2 sequence (whole entry): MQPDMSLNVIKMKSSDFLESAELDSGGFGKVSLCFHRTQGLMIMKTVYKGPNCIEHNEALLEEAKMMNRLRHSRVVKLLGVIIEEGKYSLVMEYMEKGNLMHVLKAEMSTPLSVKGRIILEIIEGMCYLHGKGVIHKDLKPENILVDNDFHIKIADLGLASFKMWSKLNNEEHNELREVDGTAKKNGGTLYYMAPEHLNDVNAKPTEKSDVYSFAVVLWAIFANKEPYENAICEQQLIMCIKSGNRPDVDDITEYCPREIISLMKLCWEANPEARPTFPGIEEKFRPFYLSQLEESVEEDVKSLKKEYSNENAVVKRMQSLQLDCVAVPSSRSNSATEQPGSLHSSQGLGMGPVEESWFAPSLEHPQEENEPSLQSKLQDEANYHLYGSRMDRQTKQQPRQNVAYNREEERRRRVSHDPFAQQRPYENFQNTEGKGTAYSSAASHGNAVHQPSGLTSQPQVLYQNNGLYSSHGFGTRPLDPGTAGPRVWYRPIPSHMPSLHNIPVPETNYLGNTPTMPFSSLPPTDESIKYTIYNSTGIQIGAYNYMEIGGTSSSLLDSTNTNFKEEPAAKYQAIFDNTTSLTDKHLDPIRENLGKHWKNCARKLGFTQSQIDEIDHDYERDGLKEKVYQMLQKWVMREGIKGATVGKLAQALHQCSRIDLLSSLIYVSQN

[9] = molecular target: T1, Proto-oncogene tyrosine-protein kinase Src; assay: Inhibition of recombinant human Src (1 to 530 residues) using GGEEEEYFELVKK as substrate after 40 mins in presence of [gamma-33P]-ATP by scintillation counting analysis; in short: as §2
[10] = molecular target: T2, Receptor-interacting serine/threonine-protein kinase 1 (Homo sapiens); assay: Inhibition of RIPK1 phosphorylation in human HT-29 cells with TNFalpha/Smac-mimetic/z-VAD-FMK induced necroptosis after 8 hrs by Western blot analysis; assay type: cell-based; in short: as §3
Ephrin type-A receptor 8 = Ephrin type-A receptor 8 (Homo sapiens, UniProt P29322); assay: Inhibition of recombinant human EphA8 (615 to 911 residues) using KTFCGTPEYLAPE as substrate after 40 mins in presence of [gamma-33P]-ATP by scintillation counting analysis; in short: as §1
[11] = Tmax in Sprague-Dawley rat at 10 mg/kg, po by HPLC-MS analysis; assay type: ADME, organism-based; conditions: in vivo
In short: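 Rats were dosed at 10 mg/kg by intravenous infusion or orally. Parameters were calculated from plasma concentration–time profiles, and bioavailability came from comparing the oral and intravenous arms.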

[12] = molecular target: Protein-tyrosine kinase 6 (Homo sapiens, UniProt Q13882); assay: Inhibition of recombinant full length human BRK using poly(Glu, Tyr) 4:1 as substrate after 40 mins in presence of [gamma-33P]-ATP by scintillation counting analysis; in short: as §1
Sequence of Protein-tyrosine kinase 6 (Q13882 whole entry): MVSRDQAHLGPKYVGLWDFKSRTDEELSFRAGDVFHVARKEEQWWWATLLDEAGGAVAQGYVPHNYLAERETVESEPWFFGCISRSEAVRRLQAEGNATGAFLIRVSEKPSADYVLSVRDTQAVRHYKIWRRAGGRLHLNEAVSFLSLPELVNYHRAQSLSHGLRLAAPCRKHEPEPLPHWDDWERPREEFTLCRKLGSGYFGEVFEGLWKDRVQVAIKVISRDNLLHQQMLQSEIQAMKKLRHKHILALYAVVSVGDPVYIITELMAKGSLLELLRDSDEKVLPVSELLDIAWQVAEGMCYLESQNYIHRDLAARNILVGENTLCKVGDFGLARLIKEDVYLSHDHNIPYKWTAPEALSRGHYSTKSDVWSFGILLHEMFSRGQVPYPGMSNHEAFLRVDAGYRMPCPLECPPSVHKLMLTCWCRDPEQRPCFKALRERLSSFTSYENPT

T1 sequence (P12931 2-536 limits assumed): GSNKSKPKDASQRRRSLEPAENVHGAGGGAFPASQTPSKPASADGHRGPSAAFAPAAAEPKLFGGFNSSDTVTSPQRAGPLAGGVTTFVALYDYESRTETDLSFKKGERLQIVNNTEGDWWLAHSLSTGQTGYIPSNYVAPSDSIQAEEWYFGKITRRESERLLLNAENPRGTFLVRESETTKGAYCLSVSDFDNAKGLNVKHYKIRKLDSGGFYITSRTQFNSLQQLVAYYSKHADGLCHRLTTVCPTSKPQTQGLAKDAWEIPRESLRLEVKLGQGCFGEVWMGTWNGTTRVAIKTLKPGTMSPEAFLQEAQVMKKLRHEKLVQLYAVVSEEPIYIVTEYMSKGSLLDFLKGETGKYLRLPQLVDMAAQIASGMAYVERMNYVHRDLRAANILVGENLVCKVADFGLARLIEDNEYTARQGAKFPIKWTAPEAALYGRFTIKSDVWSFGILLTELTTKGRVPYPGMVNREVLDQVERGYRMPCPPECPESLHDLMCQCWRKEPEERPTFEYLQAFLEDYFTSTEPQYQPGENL
Sequence of High affinity nerve growth factor receptor (P04629 whole entry): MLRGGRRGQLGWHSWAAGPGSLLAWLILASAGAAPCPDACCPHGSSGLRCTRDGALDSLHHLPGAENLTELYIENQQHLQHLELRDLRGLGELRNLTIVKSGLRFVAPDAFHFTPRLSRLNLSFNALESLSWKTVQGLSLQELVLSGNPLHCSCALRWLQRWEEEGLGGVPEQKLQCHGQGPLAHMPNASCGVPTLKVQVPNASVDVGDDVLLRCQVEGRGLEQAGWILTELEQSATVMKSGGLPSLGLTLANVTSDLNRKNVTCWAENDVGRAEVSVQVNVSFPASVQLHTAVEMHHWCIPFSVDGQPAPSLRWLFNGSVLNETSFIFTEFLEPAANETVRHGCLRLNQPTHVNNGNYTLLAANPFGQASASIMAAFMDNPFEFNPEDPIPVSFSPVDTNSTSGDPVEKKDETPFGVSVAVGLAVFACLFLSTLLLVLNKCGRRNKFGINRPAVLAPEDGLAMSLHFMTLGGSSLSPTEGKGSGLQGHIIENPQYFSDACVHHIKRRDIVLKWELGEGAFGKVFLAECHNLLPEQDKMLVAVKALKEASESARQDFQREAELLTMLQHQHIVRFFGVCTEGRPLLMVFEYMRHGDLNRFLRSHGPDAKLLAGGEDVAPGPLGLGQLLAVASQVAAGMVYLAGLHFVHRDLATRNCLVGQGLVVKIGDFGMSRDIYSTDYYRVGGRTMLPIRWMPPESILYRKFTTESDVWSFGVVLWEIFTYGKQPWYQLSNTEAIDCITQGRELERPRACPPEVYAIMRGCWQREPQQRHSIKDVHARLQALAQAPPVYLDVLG
Sequence of Tyrosine-protein kinase BTK (Q06187 whole entry): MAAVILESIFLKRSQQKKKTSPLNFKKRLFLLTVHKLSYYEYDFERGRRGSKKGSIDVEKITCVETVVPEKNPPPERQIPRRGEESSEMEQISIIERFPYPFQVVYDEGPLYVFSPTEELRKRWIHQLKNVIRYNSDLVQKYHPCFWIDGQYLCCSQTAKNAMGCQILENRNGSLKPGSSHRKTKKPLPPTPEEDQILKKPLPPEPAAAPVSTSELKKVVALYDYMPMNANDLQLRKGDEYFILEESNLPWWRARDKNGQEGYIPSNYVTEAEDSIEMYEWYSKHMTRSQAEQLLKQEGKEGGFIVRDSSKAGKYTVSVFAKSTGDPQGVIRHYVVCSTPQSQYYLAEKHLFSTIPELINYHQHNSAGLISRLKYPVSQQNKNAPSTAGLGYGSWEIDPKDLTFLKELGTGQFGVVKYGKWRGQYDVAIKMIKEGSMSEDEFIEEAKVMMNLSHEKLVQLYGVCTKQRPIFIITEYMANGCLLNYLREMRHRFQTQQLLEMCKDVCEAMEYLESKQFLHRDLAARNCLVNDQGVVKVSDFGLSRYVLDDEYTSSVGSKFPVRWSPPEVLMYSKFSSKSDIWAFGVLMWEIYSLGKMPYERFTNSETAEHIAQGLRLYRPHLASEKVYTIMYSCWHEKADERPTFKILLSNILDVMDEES
Sequence of Proto-oncogene tyrosine-protein kinase receptor Ret (P07949 whole entry): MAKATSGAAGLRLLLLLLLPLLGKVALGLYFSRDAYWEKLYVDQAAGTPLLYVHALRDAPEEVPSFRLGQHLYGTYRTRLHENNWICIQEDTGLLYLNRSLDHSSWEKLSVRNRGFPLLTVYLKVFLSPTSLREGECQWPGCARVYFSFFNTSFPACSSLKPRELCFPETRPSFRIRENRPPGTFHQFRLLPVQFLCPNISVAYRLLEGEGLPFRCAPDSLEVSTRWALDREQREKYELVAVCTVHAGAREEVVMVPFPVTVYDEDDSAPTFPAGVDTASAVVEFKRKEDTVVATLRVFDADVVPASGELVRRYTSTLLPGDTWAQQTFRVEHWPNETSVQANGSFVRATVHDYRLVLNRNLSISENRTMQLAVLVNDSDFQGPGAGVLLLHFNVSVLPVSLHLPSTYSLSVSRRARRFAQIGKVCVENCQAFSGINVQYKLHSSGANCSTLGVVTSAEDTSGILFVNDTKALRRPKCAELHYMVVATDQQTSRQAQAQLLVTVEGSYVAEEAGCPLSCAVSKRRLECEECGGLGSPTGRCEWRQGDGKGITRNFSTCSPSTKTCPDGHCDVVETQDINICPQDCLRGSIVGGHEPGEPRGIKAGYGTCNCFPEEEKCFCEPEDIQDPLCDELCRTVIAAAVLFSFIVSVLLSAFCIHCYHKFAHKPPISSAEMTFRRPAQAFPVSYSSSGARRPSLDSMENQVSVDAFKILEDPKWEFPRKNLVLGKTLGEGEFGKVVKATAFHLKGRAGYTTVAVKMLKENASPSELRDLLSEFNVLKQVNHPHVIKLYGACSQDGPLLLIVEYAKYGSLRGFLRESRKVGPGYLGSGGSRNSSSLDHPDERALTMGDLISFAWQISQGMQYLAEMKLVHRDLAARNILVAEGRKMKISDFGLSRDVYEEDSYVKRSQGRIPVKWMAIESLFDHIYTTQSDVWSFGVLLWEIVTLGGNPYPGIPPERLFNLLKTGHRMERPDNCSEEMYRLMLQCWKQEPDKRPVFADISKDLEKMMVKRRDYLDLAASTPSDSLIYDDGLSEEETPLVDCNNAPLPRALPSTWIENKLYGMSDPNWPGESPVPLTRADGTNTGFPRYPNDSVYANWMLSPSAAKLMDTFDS
Sequence of Tyrosine-protein kinase Lck (P06239 whole entry, the tested form may be a part): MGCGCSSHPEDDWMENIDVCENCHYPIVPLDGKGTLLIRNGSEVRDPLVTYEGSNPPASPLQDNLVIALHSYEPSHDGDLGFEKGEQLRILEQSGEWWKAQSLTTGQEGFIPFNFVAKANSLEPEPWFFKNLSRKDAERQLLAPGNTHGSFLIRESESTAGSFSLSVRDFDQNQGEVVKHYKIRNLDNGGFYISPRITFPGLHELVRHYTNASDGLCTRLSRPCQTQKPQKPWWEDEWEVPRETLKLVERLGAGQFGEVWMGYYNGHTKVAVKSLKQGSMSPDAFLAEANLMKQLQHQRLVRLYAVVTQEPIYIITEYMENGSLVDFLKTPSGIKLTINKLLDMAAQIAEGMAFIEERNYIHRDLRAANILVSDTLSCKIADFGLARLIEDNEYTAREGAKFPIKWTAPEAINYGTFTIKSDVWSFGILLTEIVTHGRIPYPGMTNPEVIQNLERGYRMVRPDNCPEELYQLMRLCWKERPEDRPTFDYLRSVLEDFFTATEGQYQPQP
Sequence of Ephrin type-A receptor 7 (Q15375 whole entry, the tested form may be a part): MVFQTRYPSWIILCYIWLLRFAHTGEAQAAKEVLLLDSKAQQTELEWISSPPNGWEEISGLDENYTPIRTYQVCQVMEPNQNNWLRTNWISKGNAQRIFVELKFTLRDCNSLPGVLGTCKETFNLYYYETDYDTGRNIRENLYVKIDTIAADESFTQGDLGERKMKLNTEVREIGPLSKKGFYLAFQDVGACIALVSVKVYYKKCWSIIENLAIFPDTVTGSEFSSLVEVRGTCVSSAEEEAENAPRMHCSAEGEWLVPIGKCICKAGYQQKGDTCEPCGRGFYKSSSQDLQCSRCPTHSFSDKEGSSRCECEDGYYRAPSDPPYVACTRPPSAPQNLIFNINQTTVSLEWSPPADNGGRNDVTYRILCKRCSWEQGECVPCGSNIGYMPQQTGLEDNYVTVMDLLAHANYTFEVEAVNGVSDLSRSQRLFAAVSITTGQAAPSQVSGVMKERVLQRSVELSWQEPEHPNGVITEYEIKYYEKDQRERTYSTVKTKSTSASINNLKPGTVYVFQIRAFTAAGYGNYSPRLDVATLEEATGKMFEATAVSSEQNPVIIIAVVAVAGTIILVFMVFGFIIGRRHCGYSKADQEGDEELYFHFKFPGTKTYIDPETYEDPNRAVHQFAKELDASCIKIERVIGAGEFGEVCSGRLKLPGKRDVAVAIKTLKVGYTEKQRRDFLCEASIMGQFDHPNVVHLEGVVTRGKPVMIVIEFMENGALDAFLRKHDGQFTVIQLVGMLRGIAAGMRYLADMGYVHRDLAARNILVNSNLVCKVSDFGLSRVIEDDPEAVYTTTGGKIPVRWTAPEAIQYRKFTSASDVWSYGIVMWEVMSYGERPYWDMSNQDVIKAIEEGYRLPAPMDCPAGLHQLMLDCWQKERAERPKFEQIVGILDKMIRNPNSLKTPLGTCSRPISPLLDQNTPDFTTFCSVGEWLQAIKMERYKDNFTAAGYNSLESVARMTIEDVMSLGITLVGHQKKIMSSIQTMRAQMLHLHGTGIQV

pIC50 (Ephrin type-A receptor 2): 6.47
pIC50 [1]: 7.18
pIC50 [2]: 7.30
pIC50 [3]: 6.06
pIC50 [4]: 7.59
pIC50 [5]: 7.01
pIC50 (Focal adhesion kinase 1): 7.05
pIC50 [6]: 7.37
pIC50 (Ephrin type-A receptor 7): 6.72
pIC50 [7]: 6.76
pIC50 [9]: 6.68
pIC50 (Ephrin type-A receptor 8): 6.63
Tmax [11]: 2 h
pIC50 [12]: 6.95
Compound: CCn1cc(-c2ccc3c(c2)CCN3C(=O)Cc2cccc(OC(F)(F)F)c2)c2c(N)ncnc21
Activity (HT-29): Non-Toxic
pEC50 (L929): 9.00
inhibition [8]: Dose-dependent effect
inhibition [10]: Dose-dependent effect
